# Screening results: PubChem BioAssay, several laboratories
# Ecoli WT expand: growth inhibitors of E. coli BW25113 wild type | OD600 absorbance | growth inhibition, % at 100 µM | 98,000 compounds, 0.15% hits | AID 710;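 active means growth inhibition above about 50% at one test dose, limit read from the data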;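 further: growth measured after 20 h incubation at 37 °C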
# Lung fibro prol: blocks proliferation of human lung fibroblasts | viability, % at 10 µM | AID 719 | 85,000 compounds, 1.1% hits | LL 47 human lung fibroblast viability, ATP luminescence; active compounds read low;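 active means viability at or below 50% in the single dose screen; inactive means viability above 50%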;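 further: compound exposure lasted 72 h before the ATP readout; 100% = median luminescence of untreated cell-only wells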
#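 Material: Human LL 47 lung fibroblast cells | Input: 1,150 cells/well | Buffer or medium: IMEM plus 15% FBS | Compound dosing: 0.1% DMSO in all compound wells | Times: Overnight cell rest, 72 h compound treatment at 37 °C | Signal: CellTiter-Glo luminescence measuring cellular ATP | Measure: % viability versus median cells-only luminescence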
# Jurkat tox 60K: cytotoxicity toward Jurkat cells. 56,000 compounds, 1.2% hits. inhibition, % at 4 µM. Jurkat E6.1 viability, ATP luminescence, 48 h. AID 463;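 active means inhibition above the mean inhibition of all tested compounds plus 3 SD, cut at about 28% in these data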
# Ecoli tolC: E. coli tolC mutant growth inhibition | E. coli BW25113 tolC mutant growth, OD615 | AID 573 | 65,000 compounds, 2.2% hits | growth inhibition, % at 10 µM (by protocol);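 active means growth inhibition at or above a cutoff equal to the mean over every tested compound plus 3 SD, cut at about 60% in these data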;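 further: growth measured after 20 h incubation at 37 °C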
#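 Test system: tolC-deleted E. coli BW25113; medium: LB with kanamycin 50 µg/mL; compound: single-point testing at 10 µM; incubation: 20 h compound exposure of bacteria at 37 °C; signal: OD at 615 nm; evaluation: growth inhibition in percent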
# HUVEC prolif 384: human endothelial cell proliferation inhibition. AID 648. HUVEC proliferation, CellTiter-Glo luminescence, 72 h; active compounds read low. viability, % at 10 µM (by protocol). 86,000 compounds, 1.1% hits;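 active means viability at or below 30%; inactive means viability above 30%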;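 further: 100% = median luminescence of DMSO-only cell control wells on each plate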
# H69AR inhibit: blocks growth of human H69AR lung tumor cells; H69AR lung tumor viability, ATP luminescence, 72 h; active compounds read low; viability, % at 10 µM; 85,000 compounds, 6% hits;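 active means viability at or below 40%; inactive means viability above 40%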;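 further: multidrug resistant small cell line overexpressing MRP-1 efflux transporter; 100% = mean luminescence of untreated control wells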
# Numbers without * were called inactive; nt = no result given. This is a sample that favours compounds with a hit; in the whole collection about 6.4% have one here.
SMILES,Ecoli WT expand,Lung fibro prol,Jurkat tox 60K,Ecoli tolC,HUVEC prolif 384,H69AR inhibit
CCOC(=O)c1nn(-c2ccccc2)c(C#N)c1NC(=O)c1nn(CC)cc1Br,-10,96,10,11,85,69
COc1ccc(C(=O)CSc2nnc(-c3ccc(C)cc3)o2)cc1,-5,94,-3,nt,81,102
CN(C)c1oc(-c2ccccc2F)nc1C#N,5,106,-1,4,100,86
Cc1nc(C)c(-c2csc(Nc3cccnc3)n2)s1,5,31*,-3,4,66,50
O=C1CCCN1c1ccc(S(=O)(=O)NCCOc2ccccc2)cc1,nt,103,nt,nt,114,102
CCN(CC)c1ccc2c(c1)OC(N)=C(C#N)C2c1cccnc1 (centres undefined),6,nt,97*,20,nt,nt
O=C(Nc1nnc(-c2ccc3c(c2)CCCC3)o1)C1COc2ccccc2O1 (centres undefined),0,103,4,100*,49,70
CC1CCCN(S(=O)(=O)c2ccc(S(=O)(=O)N3CCCN(Cc4ccccc4)C3)cc2)C1 (centres undefined),nt,85,-4,11,41,31*
COc1ccc(NC(=O)c2ccc(Cl)c(S(=O)(=O)N3CCc4ccccc4C3)c2)cn1,-10,95,20,62*,100,51
C=CCc1cc(OC)ccc1OCC(O)CN1CCN(c2ccc(OC)cc2)CC1 (centres undefined),12,101,2,26,119,77
c1ccc(C2C3=C(CCCC3)Nc3ncnn32)cc1 (centres undefined),-1,105,-2,-9,96,90
COc1ccc(-c2cc(=O)n(-c3nc4ccccc4[nH]3)[nH]2)cc1,35,61,-4,-13,10*,40*
CCOC(=O)c1c(NC(=O)Cn2c(C)nc3ccccc32)sc2c1CCC2,-5,69,3,4,83,36*
Cc1ccc(C(=O)Nc2ncnc3sc4c(c23)CCCCC4)cc1,-2,84,nt,nt,78,31*
CCOC(=O)C1=C(C)N(C)C(=O)NC1c1c(C)nn(-c2ccc(C)cc2)c1Cl (centres undefined),-7,90,nt,nt,88,31*
CSc1ncccc1C(=O)OCc1ccccc1,2,99,1,17,102,105
N=C1N(/N=C/c2ccccc2)C(=Nc2ccccc2)C(=S)N1c1ccccc1,nt,62,nt,nt,66,1.6*
COc1cccc(-c2nnc(-c3ccc(C(F)(F)F)cc3)o2)c1,nt,99,nt,nt,112,89
Nc1ccccc1Nc1ccccc1,15,82,nt,nt,77,11*
COc1ccc(C2CC(=O)c3cnc(N4CCN(Cc5ccccc5)CC4)nc3C2)cc1 (centres undefined),-10,nt,-1,30,nt,nt
CCOC(=O)c1c(-c2ccccc2)oc2ccc(OC(C)=O)cc12,-12,90,nt,nt,73,67
Cc1nnc(Sc2c(N)n(C)c(=O)n(C)c2=O)s1,3,98,nt,nt,95,100
CCN(CC)S(=O)(=O)c1ccc2c(c1)C(=NO)c1cc(S(=O)(=O)N(CC)CC)ccc1-2,nt,38*,nt,nt,4.3*,2.6*
O=C(c1ccc(Cl)cc1)c1oc2ccccc2c1CS(=O)c1ccc(Cl)cc1 (centres undefined),-12,nt,nt,nt,nt,nt
Cc1cccnc1NC(=S)NC(=O)c1cccs1,0,nt,nt,nt,nt,nt
SMILES,Ecoli WT expand,Lung fibro prol,Jurkat tox 60K,Ecoli tolC,HUVEC prolif 384,H69AR inhibit
CN(C)CCCN1c2ccccc2CCc2ccccc21,nt,83,nt,13,88,81
CC1=C(C(=O)Nc2ccccc2)C(c2ccc(C)o2)n2c(s/c(=C/c3ccccc3)c2=O)=N1 (centres undefined),-12,91,nt,nt,79,23*
COC(=O)C1=C(C)NC(C)=C(C(=O)OC)C1c1ccccc1[N+](=O)[O-],nt,56,nt,9,81,8.5*
CCOc1ccc(S(=O)(=O)Nc2ccccc2SC)cc1,7,85,nt,nt,80,31*
C=CCN1C(=O)CSC1=Nc1ccc(O)cc1,12,92,nt,nt,99,99
Cc1cc(C)c2ccc(C(=O)O)nc2c1O,12,93,nt,nt,83,38*
Cc1nc(SCC(=O)Nc2ccccc2)c2oc3ccccc3c2n1,1,91,6,-4,47,12*
COc1ccc(C2=CC(c3ccc(F)cc3)n3nnnc3N2)cc1 (centres undefined),-4,98,-12,-19,101,68
O=C(Nc1nnc(-c2ccccc2Cl)o1)c1ccco1,10,98,-1,7,87,79
CCc1c(C)nc2ncnn2c1N1CCC(C(=O)Nc2ccccc2)CC1,3,93,11,-1,95,57
CCOC(=O)c1nnc(-c2ccc(C)cc2)nc1Oc1ccc(Cl)cc1Cl,-15,nt,nt,nt,nt,nt
CCc1ccc(-c2cn3nc(C)c(C)nc3n2)cc1,-2,nt,nt,14,nt,nt
c1ccc(-c2nnc(SCc3cn4ccsc4n3)o2)cc1,21,nt,-6,31,96,75
CC(=O)N1CC2(C)CN(C(C)=O)CC(C)(C1)C2,7,101,-7,-5,101,100
O=C(Nc1nnc(-c2ccc(Cl)cc2)o1)NC1CCCCC1,-6,102,nt,nt,100,105
CCN(CC)c1ccc2cc(-c3nnc(-c4ccc(Br)cc4)o3)c(=O)oc2c1,nt,93,nt,nt,76,101
O=[N+]([O-])c1ccc(Sc2nnnn2-c2ccccc2)c(Cl)c1,10,44*,nt,nt,51,5.1*
CCCn1c(SCC(=O)Nc2ccc3c(c2)OCCO3)nnc1-c1ccco1,1,nt,-4,20,nt,nt
Cc1ccc(N2C(N)=C(C#N)C(c3cccnc3)C3=C2CC(C)(C)CC3=O)cc1 (centres undefined),9,79,2,14,87,24*
Cc1ccc(NC(=O)c2ccc(-c3nn(C)c(=O)c4ccccc34)cc2)c(C)c1,-15,97,nt,nt,100,77
Cc1cccc(C)c1OCCSc1n[nH]c(N)n1,5,nt,nt,nt,nt,nt
CCOC(=O)C1CCCN(C(=O)c2cn(CC)c3ccc(S(=O)(=O)N4CCCC4)cc3c2=O)C1 (centres undefined),-16,93,2,-12,91,nt
COc1ccccc1NC(=O)c1cc2ccc(O)cc2o/c1=N\O,-4,96,12,9,81,36*
CCCCN1CCc2c1nc1ccc(Br)cc1c2N,22,28*,nt,nt,13*,68
Cc1ccc(SC(C)c2nc(-c3ccccc3)no2)cc1 (centres undefined),-2,100,-8,40,101,93
